Measured values pooled from the literature.
Each line is one published result; the experiments were not run side by side.
Target: Serine/threonine-protein kinase SIK2 (SIK2, Homo sapiens, UniProt Q9H0K1)

FC(F)(F)Oc1cccc(-c2cnc3ccc(-c4ccncc4)nn23)c1
activity vs control (enzyme activity; inhibitor; radiometric; 5 µM): 69%

CN(C)C(=O)Cn1cc(-c2nc(C3(c4ccc(-c5cnc(N)nc5)cc4)CC3)no2)cn1
remaining binding (cell-free assay; competition with immobilised ligand; 1 µM): 100%

CC/C(=N\NC(=O)NCc1cccc(O)c1)c1ccc(O)c(C)c1O
inhibition (enzyme activity; inhibitor; 0.1 µM): -5.5%

Nc1ncnc2occ(-c3ccc(NC(=O)Nc4cc(C(F)(F)F)ccc4F)cc3)c12
remaining signal (cell-free assay; inhibitor; 20 µM): 57%

O=C1Nc2ccc(Cl)cc2C1=Cc1cc(Cl)c(O)c(Cl)c1
remaining signal (cell-free assay; 0.5 µM): 95%

CCOc1cc(-c2nncn2C)ccc1Nc1ncc2cc(C)nc(NCC(C)(C)C)c2n1
inhibition (enzyme activity; inhibitor; FRET; 1 µM): < 15%

CC(C)(O)[C@H]1CC[C@H](Nc2ccc3ncc(-c4cccc(C(F)(F)F)c4)n3n2)CC1
remaining activity (enzyme activity; inhibitor; 1 µM): 47.7%

CC(C)(C)c1nc(-c2cccc(NS(=O)(=O)c3c(F)cccc3F)c2F)c(-c2ccnc(N)n2)s1
remaining activity (enzyme activity; inhibitor; radiometric; 1 µM): 98%

O=C(Nc1cnn(-c2csc(C(=O)NC3COC3)c2)c1)Nc1c(F)cccc1Cl
remaining activity (enzyme activity; inhibitor; 5 µM): 95.8%

COc1cc2ncnc(Nc3ccc(Oc4ccccc4)c(C)c3C)c2cc1OC
inhibition (enzyme activity; inhibitor; 1 µM): 0%

CNC(=O)Nc1ccc2c(c1)[C@@]1(CC2)OC(=O)N(CC(=O)N(Cc2ccc(F)cc2)[C@@H](C)C(F)(F)F)C1=O
remaining binding (cell-free assay; competition with immobilised ligand; 1 µM): 88%

COc1cc(Nc2cnc(C#N)c(O[C@H](C)CN(C)C)n2)ncc1-c1cnn(C)c1
remaining activity (enzyme activity; inhibitor; radiometric; 1 µM): 80%

Cc1ccc(C(=O)Nc2ccc(CN3CCN(C)CC3)c(C(F)(F)F)c2)cc1C#Cc1cnc2cccnn12
remaining activity (enzyme activity; inhibitor; 23.5 nM): 67%

O=C(Nc1cccnn1)N1CCC(=Cc2cccc(Oc3ccc(C(F)(F)F)cn3)c2)CC1
remaining binding (cell-free assay; competition with immobilised ligand; 1 µM): 100%

CCN(CC)CCNC(=O)c1c(C)[nH]c(/C=C2\C(=O)Nc3ccc(F)cc32)c1C
remaining signal (cell-free assay; 0.5 µM): 27.8%

Cc1cc(NC(=O)c2cccc(S(F)(F)(F)(F)F)c2)cc(-n2ccn3nc(-c4cccnc4)cc23)c1
remaining binding (cell-free assay; competition with immobilised ligand; 1 µM): 100%

COc1cc(Nc2c(C#N)cnc3cc(OCCCN4CCN(C)CC4)c(OC)cc23)c(Cl)cc1Cl
remaining signal (cell-free assay; 0.5 µM): 1.93%

CNCc1ccccc1-c1csc([C@@H](C)Nc2nc(C)nc3cc(OC)c(OC)cc23)c1
remaining binding (cell-free assay; competition with immobilised ligand; 1 µM): 100%

COc1cc(-c2cc(-c3ccc(N4CCNCC4)cc3)cnc2N)cc(OC)c1OC
inhibition (enzyme activity; inhibitor; 1 µM): 82%
